Laboratory results reported in ChEMBL document CHEMBL1212834, “Pyrido[2,3-b]pyrazines, discovery of TRPV1 antagonists with reduced potential for the formation of reactive metabolites” (Bioorg Med Chem Lett, 2010).
The source made the active and inactive calls. No cut-off for these calls is given here.

Experiments:
[1] = Plasma concentration in rat complete Freund's adjuvant-induced inflammation model at 3 mg/kg, po QD for 3 consecutive days measured at 2 hrs post dose on day 1; type: ADME, organism-based; set-up: dose 3 mg/kg, route oral
How it was run: (§1)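 CFA (200 µL) injected intraplantar into left hind paw; next day rats dosed orally once daily for three consecutive days (1, 3 or 10 mg/kg, suspension in 0.5% methocel). Separate cohort: plasma sampled each day 2 h after dosing.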

[2] = biological target: T1, Transient receptor potential cation channel subfamily V member 1 (Rattus norvegicus, UniProt O35433); type: functional, tissue-based, Sprague-Dawley, Dorsal root ganglion; conditions: read-out: IC50
T1 sequence (O35433 whole entry): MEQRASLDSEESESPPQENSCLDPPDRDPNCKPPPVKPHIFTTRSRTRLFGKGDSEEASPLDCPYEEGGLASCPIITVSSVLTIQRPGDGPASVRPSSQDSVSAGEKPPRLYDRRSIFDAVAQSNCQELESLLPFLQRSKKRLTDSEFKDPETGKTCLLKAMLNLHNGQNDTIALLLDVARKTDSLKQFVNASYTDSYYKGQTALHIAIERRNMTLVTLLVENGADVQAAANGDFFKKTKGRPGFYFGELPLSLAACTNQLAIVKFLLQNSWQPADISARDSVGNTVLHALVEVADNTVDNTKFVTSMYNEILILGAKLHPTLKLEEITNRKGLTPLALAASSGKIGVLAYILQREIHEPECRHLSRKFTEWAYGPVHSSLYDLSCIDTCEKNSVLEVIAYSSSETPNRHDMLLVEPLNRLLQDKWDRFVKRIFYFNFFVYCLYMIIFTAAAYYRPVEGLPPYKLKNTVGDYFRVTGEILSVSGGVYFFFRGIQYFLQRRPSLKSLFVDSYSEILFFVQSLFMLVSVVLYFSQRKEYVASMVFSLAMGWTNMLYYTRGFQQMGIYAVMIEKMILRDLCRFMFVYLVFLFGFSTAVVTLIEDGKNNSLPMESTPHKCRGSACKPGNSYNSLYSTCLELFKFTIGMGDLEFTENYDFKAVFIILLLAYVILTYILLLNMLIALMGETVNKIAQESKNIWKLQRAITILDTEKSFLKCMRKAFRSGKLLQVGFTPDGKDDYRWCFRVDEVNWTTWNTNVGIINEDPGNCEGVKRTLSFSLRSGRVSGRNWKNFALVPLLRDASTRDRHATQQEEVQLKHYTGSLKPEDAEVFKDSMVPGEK

Rattus norvegicus [3] = test: Antiinflammatory activity in Sprague-Dawley rat assessed as inhibition of carrageenan-induced thermal hyperalgesia at 3 mg/kg, po administered 3.5 hrs after carrageenan challenge measured after 5 hrs; type: functional
How it was run: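 Rat carrageenan-induced thermal hyperalgesia. Dosed orally as a suspension in 0.5% methocel; % inhibition reported at each dose.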

[4] = Clearance in rat at 1 mg/kg, iv; type: ADME, organism-based; set-up: dose 1 mg/kg, route intravenous; conditions: in vivo
How it was run: (§2)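 IV PK at 1 mg/kg, given as a solution in 3:1 PEG300:water. Plasma half-life, clearance and volume of distribution derived.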

[5] = Volume of distribution in rat at 1 mg/kg, iv; type: ADME, organism-based; set-up: dose 1 mg/kg, route intravenous; conditions: in vivo
How it was run: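 Intravenous dose of 1 mg/kg given as a solution in 3:1 PEG300:water to rat, dog or rhesus monkey. Plasma PK parameters (T1/2, clearance, Vd) derived.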

[6] = AUC (0 to 24 hrs) in rat at 1 mg/kg, po; type: ADME, organism-based; set-up: time < 24 hr, dose 1 mg/kg, route oral; conditions: plasma
How it was run: (§3)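 Oral PK at the dose in the line, given as a suspension in 0.5% methocel. […] Reported as mean ± error.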

[7] = Cmax in rat at 10 mg/kg, po; type: ADME, organism-based; set-up: dose 10 mg/kg, route oral; conditions: in vivo; how it was run: as §3
[8] = AUC (0 to 24 hrs) in rat at 10 mg/kg, po; type: ADME, organism-based; set-up: time < 24 hr, dose 10 mg/kg, route oral; conditions: plasma; how it was run: as §3
[9] = Cmax in rat at 100 mg/kg, po; type: ADME, organism-based; set-up: dose 100 mg/kg, route oral; conditions: in vivo; how it was run: as §3
[10] = Clearance in dog at 1 mg/kg, iv; type: ADME, organism-based, Canis lupus familiaris; set-up: dose 1 mg/kg, route intravenous; conditions: in vivo; how it was run: as §2
[11] = AUC (0 to 24 hrs) in dog at 10 mg/kg, po; type: ADME, organism-based, Canis lupus familiaris; set-up: time < 24 hr, dose 10 mg/kg, route oral; conditions: plasma; how it was run: as §3
[12] = Half life in rhesus monkey at 1 mg/kg, iv; type: ADME, organism-based, Macaca mulatta; set-up: dose 1 mg/kg, route intravenous; conditions: in vivo; how it was run: as §2
[13] = Clearance in rhesus monkey at 1 mg/kg, iv; type: ADME, organism-based, Macaca mulatta; set-up: dose 1 mg/kg, route intravenous; conditions: in vivo; how it was run: as §2
[14] = Plasma concentration in rat complete Freund's adjuvant-induced inflammation model at 10 mg/kg, po QD for 3 consecutive days measured at 2 hrs post dose on day 1; type: ADME, organism-based; set-up: dose 10 mg/kg, route oral; how it was run: as §1
[15] = biological target: Voltage-gated inwardly rectifying potassium channel KCNH2 (Homo sapiens, UniProt Q12809); test: Inhibition of human hERG
Voltage-gated inwardly rectifying potassium channel KCNH2, sequence (Q12809 whole entry): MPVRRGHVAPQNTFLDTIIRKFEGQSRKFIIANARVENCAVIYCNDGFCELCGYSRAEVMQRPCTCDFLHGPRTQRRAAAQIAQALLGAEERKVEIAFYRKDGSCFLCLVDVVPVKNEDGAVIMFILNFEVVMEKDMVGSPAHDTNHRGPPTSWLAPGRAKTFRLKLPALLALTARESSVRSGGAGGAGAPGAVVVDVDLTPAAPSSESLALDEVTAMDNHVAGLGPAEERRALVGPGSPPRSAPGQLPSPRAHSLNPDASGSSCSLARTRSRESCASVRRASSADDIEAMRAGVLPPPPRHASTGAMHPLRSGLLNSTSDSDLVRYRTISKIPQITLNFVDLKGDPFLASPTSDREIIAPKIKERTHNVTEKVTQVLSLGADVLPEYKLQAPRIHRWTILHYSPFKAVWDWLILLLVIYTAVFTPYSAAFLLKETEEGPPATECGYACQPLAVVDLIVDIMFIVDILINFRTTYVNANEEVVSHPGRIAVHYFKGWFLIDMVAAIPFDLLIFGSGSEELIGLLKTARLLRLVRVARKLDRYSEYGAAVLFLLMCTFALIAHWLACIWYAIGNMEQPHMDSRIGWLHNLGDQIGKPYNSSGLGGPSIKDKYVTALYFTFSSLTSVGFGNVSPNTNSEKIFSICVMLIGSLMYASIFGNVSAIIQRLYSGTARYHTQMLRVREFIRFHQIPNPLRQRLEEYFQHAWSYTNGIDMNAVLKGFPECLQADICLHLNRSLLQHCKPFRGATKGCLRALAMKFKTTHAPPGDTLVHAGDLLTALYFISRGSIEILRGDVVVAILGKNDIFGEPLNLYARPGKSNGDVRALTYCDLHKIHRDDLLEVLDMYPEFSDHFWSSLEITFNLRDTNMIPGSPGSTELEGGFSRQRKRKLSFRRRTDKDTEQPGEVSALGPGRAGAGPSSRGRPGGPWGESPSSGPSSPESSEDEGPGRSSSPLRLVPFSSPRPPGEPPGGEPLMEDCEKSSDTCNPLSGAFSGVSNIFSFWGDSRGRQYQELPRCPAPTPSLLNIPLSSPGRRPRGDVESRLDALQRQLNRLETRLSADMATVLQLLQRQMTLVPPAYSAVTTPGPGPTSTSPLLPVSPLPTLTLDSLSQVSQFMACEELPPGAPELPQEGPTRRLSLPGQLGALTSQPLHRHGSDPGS

[16] = AUC (0 to 24 hrs) in rat brain at 10 mg/kg, po; type: ADME, organism-based; set-up: time < 24 hr, dose 10 mg/kg, route oral
[17] = Cmax in rat brain at 10 mg/kg, po; type: ADME, organism-based; set-up: dose 10 mg/kg, route oral
Rattus norvegicus [18] = test: Antiinflammatory activity in rat assessed as inhibition of complete Freund's adjuvant-induced hind paw edema at 10 mg/kg, po administered 1 day after complete Freund's adjuvant challenge QD for 3 consecutive days measured at 2 hrs post dose on day 1; type: functional
How it was run: (§4)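 CFA 200 µL injected intraplantar into the left hind paw. From the next day, 1, 3 or 10 mg/kg po once daily for 3 days as a suspension in 0.5% methocel.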

[19] = Plasma concentration in rat complete Freund's adjuvant-induced inflammation model at 1 mg/kg, po QD for 3 consecutive days measured at 2 hrs post dose on day 2; type: ADME, organism-based; set-up: dose 1 mg/kg, route oral; how it was run: as §1
[20] = Plasma concentration in rat complete Freund's adjuvant-induced inflammation model at 3 mg/kg, po QD for 3 consecutive days measured at 2 hrs post dose on day 2; type: ADME, organism-based; set-up: dose 3 mg/kg, route oral; how it was run: as §1
[21] = Plasma concentration in rat complete Freund's adjuvant-induced inflammation model at 10 mg/kg, po at 2 hrs on second day; type: ADME, organism-based; set-up: dose 10 mg/kg, route oral; how it was run: as §1
[22] = Plasma concentration in rat complete Freund's adjuvant-induced inflammation model at 1 mg/kg, po at 2 hrs on third day; type: ADME, organism-based; set-up: dose 1 mg/kg, route oral; how it was run: as §1
[23] = Plasma concentration in rat complete Freund's adjuvant-induced inflammation model at 3 mg/kg, po at 2 hrs on third day; type: ADME, organism-based; set-up: dose 3 mg/kg, route oral; how it was run: as §1
Liver microsomes = test: Metabolic stability in rat liver microsomes assessed per mg of protein at 8.1 mg/kg, po after 2 to 24 hrs; type: ADME, organism-based, Microsome; set-up: dose 8.1 mg/kg, route oral
Rattus norvegicus [24] = test: Antiinflammatory activity in po dosed rat assessed as inhibition of complete Freund's adjuvant-induced hind paw edema administered 1 day after complete Freund's adjuvant challenge QD for 3 consecutive days measured at 2 hrs post dose on day 1; type: functional, organism-based; how it was run: as §4
Rattus norvegicus [25] = test: Antiinflammatory activity in rat assessed as inhibition of complete Freund's adjuvant-induced hind paw edema at 1 mg/kg, po administered 1 day after complete Freund's adjuvant challenge QD for 3 consecutive days measured at 24 hrs post dose on day 3; type: functional; how it was run: as §4
Canis familiaris [26] = organism: Canis familiaris; test: Cardiotoxicity in dog assessed as effect on mean arterial pressure at plasma concentration of up to 24 uM; type: toxicity, organism-based, Canis lupus familiaris
Canis familiaris [27] = organism: Canis familiaris; test: Cardiotoxicity in dog assessed as effect on ECG intervals at plasma concentration of up to 24 uM; type: toxicity, organism-based, Canis lupus familiaris
[28] = biological target: T1, Transient receptor potential cation channel subfamily V member 1; test: Antagonist activity at Sprague-Dawley rat dorsal root ganglion TRPV1 assessed as inhibition of pH-induced receptor activation; type: functional, tissue-based
How it was run: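 Rat TRPV1 activated by low pH (5.0–5.5); inhibition measured and IC50 given as the mean of ≥3 experiments.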

MDCK = test: Efflux ratio of permeability from basolateral to apical side over apical to basolateral side of MDCK cells; conditions: dog
Rattus norvegicus [29] = test: Antiinflammatory activity in rat assessed as reversal of complete Freund's adjuvant-induced mechanical hyperalgesia at 1 to 10 mg/kg, po administered 1 day after complete Freund's adjuvant challenge QD for 3 consecutive days measured at 24 hrs post dose on day 2

## NC(=O)c1cnc(-c2cnc3c(Nc4ccc(C(F)(F)F)cn4)ccnc3n2)c(C(F)(F)F)c1
[1]
  concentration at 2 h: 1.2 µM
[2]
  IC50: 1.3 nM
Rattus norvegicus [3]
  inhibition in vivo at 3 mg/kg: 74%
[4]
  clearance: 1.5 L/h/kg
[5]
  Vd: 4.3 L/kg
[6]
  AUC(0-t) at 24 h: 1.4 µM·h
[7]
  Cmax: 2.1 µM
[8]
  AUC(0-t) at 24 h: 29.9 µM·h
[9]
  Cmax: 15 µM
[10]
  clearance: 0.444 L/h/kg
[11]
  AUC(0-t) at 24 h: 68 µM·h
[12]
  half-life: 4.4 h
[13]
  clearance: 0.168 L/h/kg
[14]
  concentration at 2 h: 2.43 µM
[15]
  IC50: 5900 nM
[16]
  AUC(0-t) at 24 h: 3.4 µM·h
[17]
  Cmax: 0.3 µM
Rattus norvegicus [18]
  inhibition in vivo at 10 mg/kg: 85%
[19]
  concentration at 2 h: 0.36 µM
[20]
  concentration at 2 h: 1.1 µM
[21]
  concentration at 2 h: 3.12 µM
[22]
  concentration at 2 h: 0.35 µM
[23]
  concentration at 2 h: 1.28 µM
Liver microsomes
  Stability: < 10 pmol
Rattus norvegicus [24]
  Activity: Dose-dependent effect
Rattus norvegicus [25]
  inhibition in vivo at 1 mg/kg: 42%
Canis familiaris [26]
  Activity: Non-toxic
Canis familiaris [27]
  Activity: Non-toxic
[28]
  IC50: 1.3 nM
MDCK
  Ratio: 3.1
Rattus norvegicus [29]
  inhibition: Active
